In general, inhibition refers to the change of the read-out against control, counted positive when it falls.

This note sets out measurements from PubChem BioAssay AID561 (The Scripps Research Institute Molecular Screening Center, 2006).

SMILES strings stand for the structures. In all, about 65,000 compounds went through this assay and about 280 (0.43%) were called active. Many of the other results were omitted from the sample, so actives are more common in it than they were. Values without a mark were called inactive.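 Rule for the calls: active = inhibition above the mean of all tested compounds plus 3 SD (cut at about 52% in these data); inactive = the rest.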

The target in the test is Nuclear receptor ROR-alpha (Homo sapiens) (UniProt P35398). As to the kind of experiment: inhibitors of orphan receptor RORA, primary screen, cell-based, luminescence (AID 561).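 Note: 0% = RORA-transfected cells with DMSO and 100% = mock-transfected cells lacking RORA.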 Particulars: CHO-K1 Gal4-RORA LBD luciferase reporter, at 10 µM, hits give high values. The essentials: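 Test system: CHO-K1 cells with Gal4-hRORA LBD fusion and pG5-luc reporter | Timing: 20 h compound treatment, 37 °C | Detection: Luminescence from basal luciferase reporter expression | Read-out basis: % inhibition of basal luciferase versus +RORA/-RORA DMSO controls | Repeats: One measurement per compound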
Chain of Nuclear receptor ROR-alpha (Homo sapiens) (P35398 whole entry, looked up, the tested form may be a part): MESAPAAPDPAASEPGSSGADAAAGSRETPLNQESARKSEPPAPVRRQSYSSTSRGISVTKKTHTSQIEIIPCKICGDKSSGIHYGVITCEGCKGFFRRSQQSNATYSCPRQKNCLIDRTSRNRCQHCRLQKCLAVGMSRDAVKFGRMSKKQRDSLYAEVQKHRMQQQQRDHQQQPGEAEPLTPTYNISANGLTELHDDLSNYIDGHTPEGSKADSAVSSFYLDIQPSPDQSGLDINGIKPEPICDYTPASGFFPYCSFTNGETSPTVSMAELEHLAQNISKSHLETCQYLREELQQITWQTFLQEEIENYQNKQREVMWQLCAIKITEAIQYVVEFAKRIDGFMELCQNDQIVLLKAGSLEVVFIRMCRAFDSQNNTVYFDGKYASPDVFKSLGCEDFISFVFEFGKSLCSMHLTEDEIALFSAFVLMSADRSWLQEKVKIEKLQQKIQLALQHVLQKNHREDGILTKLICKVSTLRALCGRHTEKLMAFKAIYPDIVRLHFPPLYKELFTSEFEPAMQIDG
For orientation: In a reporter assay the amount or activity of a reporter protein is the signal.
As for `N#Cc1nc(Cc2ccccc2)oc1NCCc1ccccc1`, the inhibition is -54.1%. `Fc1ccccc1OCCSc1nc2ccccc2o1`: the inhibition is -26.2%. Then `Cc1ccc(C(c2nnnn2C(C)(C)C)N2CCc3ccccc3C2)cc1` (stereo unspecified), with -0.2%; and `O=c1oc2cc(O)ccc2cc1-c1ccc(F)cc1`, with -61.8%; and `CCCN(c1ccc(C(C)C)cc1)S(=O)(=O)c1c(C)[nH]c(=O)[nH]c1=O`, with -10.6%.

Turning to `CCNC(=O)CCc1nc(-c2ccc(C(C)(C)C)cc2)no1`, the inhibition is 88.3% (active). On to `CC(=O)Nc1ccc(-c2nn3c(C)nnc3s2)cc1C`, for which the inhibition is 10.7%. Then `O=C(O)CCC(=O)NCc1ccc2[nH]c3c(c2c1)CCCC3`, with 11.8%; and `O=C(Cc1ccccc1)n1nc(-c2ccccc2)nc1NCc1ccco1`, with -8%. Then `CC(=O)Nc1ccc(S(=O)(=O)N2CCN(CCCOc3cc(C)ccc3C)CC2)cc1`, with 13.3%; and `O=C(O)C1OC(C(=O)O)C2C1C(F)(F)C2(F)F` (stereo unspecified), with 1.7%.

With `O=c1c2ccccc2oc2nc(C3CCCCC3)n(Cc3ccco3)c(=O)c12`, the inhibition was 2.7%. Turning to `Fc1c(F)c(C(F)(F)F)c(F)c(F)c1N1CCN(c2ccc3nnc(C(F)(F)F)n3n2)CC1`, the inhibition is 6.9%. Turning to `CC(=O)c1cnc(Nc2nc(C)c3cc(C)ccc3n2)nc1C`, the inhibition is 26.5%. For `CCOc1ccc(Nc2oc(Cc3ccccc3)nc2C#N)cc1`, the inhibition was -25.7%.

Consider `O=C(Nc1cccc(Cl)c1)OCc1ccccn1`, for which the inhibition is -69.9%. The same measure for `O=C(CNC(=O)c1ccco1)OCC(=O)c1ccccc1`: 10.7%; for `CCOC(=O)CCCNC(=O)CN1C(=O)NC(CCc2ccccc2)C1=O` (stereo unspecified): -7.9%.

In the case of `Cc1ccc(Cn2ccc(NC(=O)C3C4CCC(C4)C3C(=O)O)n2)cc1` (stereo unspecified), the inhibition is -14.2%.

Regarding `Cc1noc(C)c1COC(=O)Cn1c(C)nc2ccccc21`, the inhibition was -0.6%.

With `CCOC(=O)CSc1nncc2ccc(OC)c(OC)c12`, the inhibition was 21%. Consider `CC(C)c1ccc(NC(=O)NC2CCCCC2)cc1`, for which the inhibition was -85.1%. For `COc1ccccc1C(=O)C(O)c1ccccc1OC` (stereo unspecified), the inhibition was -19.7%. Regarding `COc1ccc(CN(C(=O)c2cccs2)c2nccs2)cc1OC`, the inhibition was -6.9%.

As to `Cc1ccc(F)cc1NC(=O)Cc1nn(C)c(=O)c2ccccc12`, the inhibition was 53.5% (active). For `COc1ccccc1CNC(=O)CCCNS(=O)(=O)c1cccc2nsnc12`, the inhibition is 12.8%.
